Each structure is given as a SMILES string.

Broadly, the GI50 is the concentration that inhibits growth by half. Read a high GI50 as lower sensitivity of the cells.

A short description of this series: Cytotoxicity in HFF cells after 72 hrs by trypan blue exclusion assay. It is filed as cell-based. Conditions: human. In short, it runs like this: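 Human normal fibroblasts, 2 × 10⁵ per well, seeded in RPMI 1640 with 10% fetal calf serum plus penicillin and streptomycin at 37 °C under CO₂. Compound added after 24 h. Living cells counted at 72 h by trypan blue exclusion, expressed as percent of control proliferation; GI50 derived.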

Turning to `CCCCOc1ccc(NC(=O)n2nc(N)c3cc(N)ccc32)cc1`, growth was halved (GI50 at 72 h) at 32 µM. This lies in the double-digit micromolar range.
